# Source: ChEMBL document CHEMBL1154262, “Inhibitors of osteoclast formation from rhizomes of Cibotium barometz” (J Nat Prod, 2009)
# Legend:
# [1] = Inhibition of osteoclastogenesis in RANKL and M-CSF-stimulated mouse BMDM cells at 200 uM after 4 days by TRAP assay; type: functional; conditions: 96 h
# Method in brief: (§1)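 Mouse femur/tibia marrow cells grown 3 days at 37 °C in R-MEM/10% FBS with M-CSF 100 ng/mL to give BMMs, lifted with trypsin/EDTA. They were then differentiated with M-CSF 20 ng/mL and RANKL 100 ng/mL plus compound, with medium changed every 2 days. At day 4, TRAP staining was done and TRAP-positive multinucleated cells per well were counted relative to DMSO control.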
# BMDM = assay: Inhibition of osteoclastogenesis in RANKL and M-CSF-stimulated mouse BMDM cells after 4 days by TRAP assay; type: functional, cell-based; method in brief: as §1
# [2] = Cytotoxicity against RANKL and M-CSF-stimulated mouse BMDM cells at 100 to 200 uM after 72 hrs by MTS-cell titer assay; type: cell-based
# Method in brief: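 Bone marrow macrophages from femora and tibia of 6-8 week old mice, expanded 3 days in R-MEM/10% FBS with M-CSF 100 ng/mL, then trypsin/EDTA-lifted. Cells exposed to compound alongside recombinant M-CSF 20 ng/mL plus RANKL 100 ng/mL for 72 h at 37 °C. Percent survival read by MTS (CellTiter 96 Aqueous) against DMSO-treated control.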
Structure (SMILES),inhibition at 200 µM [1] [%],Activity (BMDM),Activity [2]
"CC1=CC(=O)CC(C)(C)[C@@]1(O)/C=C/[C@H](C)O[C@@H]1O[C@H](CO)[C@@H](O)[C@H](O)[C@H]1O [6S,9S-ROSEOSIDE]",75,Dose-dependent effect,Non-toxic
CCCCC/C=C\C/C=C\CCCCCCCC(=O)OC[C@@H](O)CO[C@H]1O[C@H](CS(=O)(=O)O)[C@@H](O)[C@H](O)[C@H]1O,97,Dose-dependent effect,–
CO[C@@H]1C[C@](O)(CO[C@@H]2O[C@H](CO)[C@@H](OC(=O)/C=C/c3ccc(O)c(O)c3)[C@H](O)[C@H]2O)[C@H](OC)O1 [CIBOTIUMBAROSIDE B],73,Dose-dependent effect,Non-toxic
